Results as given in ChEMBL document CHEMBL2346560, “Structure and function of a potent lipopolysaccharide-binding antimicrobial and anti-inflammatory peptide” (J Med Chem, 2013).
In brackets after ≈: the same amount, converted by molar mass. Activity calls are given as the source filed them. The calls are words filed in the database; no cut-off is given here. Bridge positions count the residues as written; N and C are the ends. Peptide text beside a SMILES is read from it.

Columns and labels:
Escherichia coli [1] = test: Bactericidal activity against Escherichia coli ATCC 25922 at 5 times MIC after 40 mins by colony counting assay (reference value: 131.7 CFU); type: functional
RAW264.7 [2] = test: Antiinflammatory activity in mouse RAW264.7 cells assessed as inhibition of LPS-induced NO production after 24 hrs by spectrophotometric analysis; type: functional, cell-based
In short: (§1)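 RAW 264.7 cells (1 × 10^7) in RPMI-1640 with 10% FBS and penicillin/streptomycin were treated with peptide (2.5, 5, 10, 20 µg/mL) with or without LPS (E. coli 055:B5, 100 ng/mL) for 24 h. Medium nitrite was measured with Griess reagent at A540 against a NaNO2 standard curve. Control was LPS alone. Mean ± SEM of three separate experiments.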

Staphylococcus aureus [3] = test: Antibacterial activity against Staphylococcus aureus ATCC 2592 treated with NaCl after 16 hrs by broth dilution method; type: functional; details: ATCC 2592, 16 h
In short: (§2)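 Salt sensitivity of the MIC. Peptide was tested in water, NaCl, CaCl2, MgCl2 or PBS (Na2HPO4-NaH2PO4, pH 7.4), with every salt at 150 mM. Values are means of three independent experiments, each run in duplicate.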

RAW264.7 [4] = test: Antiinflammatory activity in mouse RAW264.7 cells assessed as inhibition of LPS-induced TNF alpha production after 24 hrs by ELISA; type: functional, cell-based
In short: (§3)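 RAW 264.7 cells (2 × 10^5) were plated and allowed to adhere. They were given peptide (2.5, 5, 10, 20 µg/mL) with or without LPS (E. coli 055:B5, 20 ng/mL) for 24 h. Supernatant TNF-α, IL-6 and MCP-1 were measured by ELISA at A450. Controls were LPS alone and untreated cells. Mean ± SEM of three separate experiments.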

Candida albicans = test: Antifungal activity against ampicillin, benzylpencillin-resistant Candida albicans 08022821 after 16 hrs by broth dilution method; type: functional; details: Candida albicans, 08022821, 16 h
In short: (§4)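 MIC read-out, reported in µg/mL with µM equivalents. Each value is the mean of three independent experiments, each run in duplicate.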

Staphylococcus aureus [5] = test: Antibacterial activity against ampicillin, benzylpencillin-resistant Staphylococcus aureus 08A875 after 16 hrs by broth dilution method; type: functional; details: 08A875, 16 h; in short: as §4
Escherichia coli [6] = test: Bactericidal activity against Escherichia coli ATCC 25922 at 5 times MIC after 60 mins by colony counting assay (reference value: 296 CFU); type: functional
Pseudomonas aeruginosa [7] = test: Antibacterial activity against ampicillin, benzylpencillin-resistant Pseudomonas aeruginosa 08031014 after 16 hrs by broth dilution method; type: functional; details: Pseudomonas aeruginosa, 08031014, 16 h; in short: as §4
Escherichia coli [8] = test: Bactericidal activity against Escherichia coli ATCC 25922 at MIC after 5 mins by colony counting assay (reference value: 47.7 CFU); type: functional
Escherichia coli [9] = test: Bactericidal activity against Escherichia coli ATCC 25922 at 5 times MIC after 120 mins by colony counting assay (reference value: 1868.3 CFU); type: functional
Pseudomonas aeruginosa [10] = test: Antibacterial activity against Pseudomonas aeruginosa ATCC 27853 treated with water after 16 hrs by broth dilution method; type: functional; details: ATCC 27853, 16 h; in short: as §2
Lipopolysaccharide (LPS) = test: Binding affinity to Escherichia coli 055:B5 lipopolysaccharide by NMR titration assay
In short: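 2D TOCSY NMR titration: peptide 2.5 mM in 95% H2O/TFE-d3 (6:4, v/v) with 5% D2O, pH 6.2, 25 °C, alone or with LPS from E. coli 055:B5 (2.5 mM : 1 µg and 2.5 mM : 5 µg). Readout is the ratio of amide proton peak heights, free versus LPS-bound, per residue.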

Escherichia coli [11] = test: Antibacterial activity against Escherichia coli ATCC 25922 assessed as cell swelling after 30 mins by scanning electron microscopic analysis; type: functional, organism-based
In short: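 E. coli (about 2 × 10^7 CFU/mL) was exposed to peptide at 1 × MIC, 37 °C, 30 min, beside an untreated control. Cells were pelleted, fixed in 2.5% buffered glutaraldehyde (4 °C, 2 h), post-fixed in 1% osmium tetroxide (2 h), dehydrated through graded ethanol, frozen in tert-butyl alcohol and vacuum-dried, then imaged by SEM.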

[12] = Toxicity in human RBC assessed as induction of hemolysis at 12.5 ug/mL after 30 mins relative to control; type: cell-based, Erythrocyte; details: red blood cells (RBC), read-out: Activity
In short: (§5)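 Human red blood cells incubated with peptide. Hemoglobin release read as absorbance at 540 nm and expressed against 1% Triton X-100 as positive control.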

RAW264.7 [13] = test: Antiinflammatory activity in mouse RAW264.7 cells assessed as inhibition of LPS-induced NFkappaB translocation from cytoplasm to nucleus at 20 ug/mL preincubated for 1 hr prior to LPS-challenge measured after 3 hrs by Western blotting analysis relative to LPS-treated control; type: functional
In short: (§6)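 RAW 264.7 cells (1 × 10^6/well) were serum-starved in RPMI-1640 for 16 h. They were pretreated with peptide (0, 5, 10, 20 µg/mL) for 1 h, then given LPS (E. coli 055:B5, 0 or 100 ng/mL) for 3 h. Cells were washed in ice-cold PBS, and cytoplasmic or nuclear fractions were blotted for TLR4, JNK, NF-κB p65 and β-actin. Control was LPS alone.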

Escherichia coli [14] = test: Antibacterial activity against ampicillin, benzylpencillin-resistant Escherichia coli 08A866 after 16 hrs by broth dilution method; type: functional; details: 08A866, 16 h; in short: as §4
Pseudomonas aeruginosa [15] = test: Antibacterial activity against Pseudomonas aeruginosa ATCC 27853 after 16 hrs by broth dilution method; type: functional; details: ATCC 27853, 16 h
In short: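 MIC determined by an earlier in-house method. Values are means of three independent experiments, each run in duplicate.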

Escherichia coli [16] = test: Bactericidal activity against Escherichia coli ATCC 25922 at 5 times MIC after 10 mins by colony counting assay (reference value: 58.3 CFU); type: functional
Escherichia coli [17] = test: Bactericidal activity against Escherichia coli ATCC 25922 at 5 times MIC after 20 mins by colony counting assay (reference value: 79.3 CFU); type: functional
RAW264.7 [18] = test: Antiinflammatory activity in mouse RAW264.7 cells assessed as inhibition of LPS-induced JNK2 expression at 10 to 20 ug/mL preincubated for 1 hr prior to LPS-challenge measured after 3 hrs by Western blotting analysis; type: functional, cell-based; in short: as §6
RAW264.7 [19] = test: Antiinflammatory activity in mouse RAW264.7 cells assessed as inhibition of LPS-induced TLR4 expression preincubated for 1 hr prior to LPS-challenge measured after 3 hrs by Western blotting analysis; type: functional, cell-based; in short: as §6
[20] = Toxicity in human RBC assessed as induction of hemolysis after 30 mins; type: cell-based; details: erythrocyte, 0.5 h; in short: as §5
Escherichia coli [21] = test: Antibacterial activity against Escherichia coli ATCC 25922 treated with MgCl2 after 16 hrs by broth dilution method; type: functional; details: ATCC 25922, 16 h; in short: as §2
RAW264.7 [22] = test: Antiinflammatory activity in mouse RAW264.7 cells assessed as inhibition of LPS-induced NFkappaB translocation from cytoplasm to nucleus preincubated for 1 hr prior to LPS-challenge measured after 3 hrs by Western blotting analysis; type: functional, cell-based; in short: as §6
RAW264.7 [23] = test: Antiinflammatory activity in mouse RAW264.7 cells assessed as inhibition of LPS-induced NO production at 10 ug/mL after 24 hrs by spectrophotometric analysis relative to control; type: functional; details: RAW264.7, 24 h; in short: as §1
RAW264.7 [24] = test: Antiinflammatory activity in mouse RAW264.7 cells assessed as inhibition of LPS-induced MCP1 production after 24 hrs by ELISA; type: functional, cell-based; in short: as §3

Question: What does the source list for `CC[C@H](C)[C@H](NC(=O)[C@H](Cc1cnc[nH]1)NC(=O)[C@H](CO)NC(=O)[C@@H](NC(=O)[C@@H](NC(=O)[C@@H](NC(=O)[C@@H](NC(=O)[C@H](CCCNC(=N)N)NC(=O)[C@H](CC(C)C)NC(=O)[C@H](CCCCN)NC(=O)[C@H](CCC(=O)O)NC(=O)[C@H](CCCCN)NC(=O)[C@H](CC(C)C)NC(=O)[C@H](CCCCN)NC(=O)[C@@H]1CSSC[C@H](NC(=O)[C@H](CCCCN)NC(=O)[C@@H](N)CCCNC(=N)N)C(=O)N[C@@H](CC(N)=O)C(=O)N[C@@H](Cc2ccccc2)C(=O)N[C@@H](CC(C)C)C(=O)N1)[C@@H](C)O)C(C)C)[C@@H](C)CC)[C@@H](C)O)C(=O)N[C@@H](CC(=O)O)C(=O)N[C@@H](CCCCN)C(=O)N[C@H](C(=O)N[C@@H](CC(C)C)C(=O)N[C@@H](CCCNC(=N)N)C(=O)N1CCC[C@H]1C(=O)N[C@@H](CCC(N)=O)C(=O)NCC(=O)O)C(C)C` (H-RKCNFLCKLKEKLRTVITSHIDKVLRPQG-OH; disulfide 3-7)?
Answer: CFU (Escherichia coli [1]): 0; inhibition (RAW264.7 [2]): Dose-dependent effect; MIC (Staphylococcus aureus [3]): 4.69 µg/mL (≈ 1.37 µM); inhibition (RAW264.7 [4]): Dose-dependent effect; MIC (Candida albicans): 2.74 µM (≈ 9.38 µg/mL); MIC (Staphylococcus aureus [5]): 5.48 µM (≈ 18.8 µg/mL); CFU (Escherichia coli [6]): 0; MIC (Pseudomonas aeruginosa [7]): 10.9 µM (≈ 37.5 µg/mL); CFU (Escherichia coli [8]): 37.3; CFU (Escherichia coli [9]): 0; MIC (Pseudomonas aeruginosa [10]): 18.8 µg/mL (≈ 5.48 µM); Activity (Lipopolysaccharide (LPS)): Active; Activity (Escherichia coli [11]): Active; hemolysis at 0.5 h, 12.5 ug/mL [12]: 2.5%; inhibition at 20 µg/mL (RAW264.7 [13]): 74%; MIC (Escherichia coli [14]): 2.74 µM (≈ 9.38 µg/mL); MIC (Pseudomonas aeruginosa [15]): 5.48 µM (≈ 18.8 µg/mL); CFU (Escherichia coli [16]): 10; CFU (Escherichia coli [17]): 0; inhibition (RAW264.7 [18]): Active; inhibition (RAW264.7 [19]): Dose-dependent effect; Activity [20]: Dose-dependent effect; MIC (Escherichia coli [21]): 2.35 µg/mL (≈ 0.686 µM); inhibition (RAW264.7 [22]): Dose-dependent effect; inhibition at 10 µg/mL (RAW264.7 [23]): 50%; inhibition (RAW264.7 [24]): Dose-dependent effect
